Source: PubChem BioAssay (several laboratories)
WT yeast gro inh = growth inhibition of WT yeast, mitochondrial fusion screen; 2.1% of 190,000 active; AID 1362; inhibition, % at 10 µM; mitochondrial fusion phenotypic screen, WT strain; in the data active means inhibition above about 58%; tested in S. cerevisiae
Hck-Nef inh = blocks Nef-activated human Hck kinase | inhibition, % at 20 µM | Recombinant Hck-YEEI plus Nef, Z-Lyte FRET kinase assay | 0.68% of 220,000 active;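 active means Hck-Nef kinase inhibition above about 50%, limit read from the data; inactive means inhibition below that limit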;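 further: 0% = DMSO with Hck plus Nef and 100% = Hck alone without Nef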
Calb biofilm kill = mixtures killing C. albicans biofilm. C. albicans biofilm persisters + clotrimazole, fluorescence viability; primary screen in compound mixtures of four per well. inhibition, % at 7.6 µM. 0.02% of 120,000 active;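 active means inhibition above 30.3% in the primary screen of four-compound pools, then above 30% when the compound was retested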;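 further: compounds exposed to preformed 24 h biofilms for 48 h; 0% = untreated biofilm control and 100% = clotrimazole plus chlorhexidine kill blank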
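Probe or stimulus – Clotrimazole 50 µg/mL co-treatment · System – C. albicans biofilms · Schedule – 24 h biofilm formation, then 48 h compound exposure, 37 °C · Evaluation – percent inhibition of biofilm viability · Technique – 2-h Alamar Blue fluorescence, 535/590 nm excitation/emission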
Arbovirus inh = antivirals against arbovirus infection. arbovirus infection cell-based antiviral screen. inhibition, % at 10 µM. 0.37% of 200,000 active. AID 1251; in the data active means inhibition above about 30%
NCF1 inh = blocks human p47phox regulatory protein of NADPH oxidases; P14598; p47phox/p22phox peptide binding, fluorescence polarization, 2 h; inhibition, % at 24.7 µM; 0.53% of 220,000 active;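 active means inhibition above about 30%, limit read from the data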;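 further: 0% = p47phox with labelled peptide and 100% = labelled peptide alone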
Target sequence (P14598 whole entry, looked up): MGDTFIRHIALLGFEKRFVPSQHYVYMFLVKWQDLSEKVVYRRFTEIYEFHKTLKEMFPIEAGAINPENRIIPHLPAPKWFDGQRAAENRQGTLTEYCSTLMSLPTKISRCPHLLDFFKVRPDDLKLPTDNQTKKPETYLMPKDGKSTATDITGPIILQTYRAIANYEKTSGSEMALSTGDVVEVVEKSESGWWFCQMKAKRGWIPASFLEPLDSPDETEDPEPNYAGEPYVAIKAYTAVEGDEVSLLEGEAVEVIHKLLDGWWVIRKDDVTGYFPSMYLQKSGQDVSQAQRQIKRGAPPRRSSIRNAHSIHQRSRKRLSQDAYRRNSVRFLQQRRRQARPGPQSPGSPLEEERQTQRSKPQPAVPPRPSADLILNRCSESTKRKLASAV
RAM inhibit = yeast RAM network inhibition; 1.8% of 190,000 active; S. cerevisiae dse1pr::URA3 reporter, 5-FOA growth OD615, 2 d; analog-sensitive cbk1-as2 kinase mutant strain; AID 868; inhibition, % at 50 µM;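 active means inhibition above a set limit, 3 SD over mean compound inhibition, cut at about 8.4% in these data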;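 further: 0% = DMSO-only wells with no growth and 100% = 10 µM 1-NA-PP1 full growth; inhibition rescues growth on 5-FOA so higher OD means more RAM inhibition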
Hck Nef conf = Hck-Nef kinase inhibition, confirmation; shares compounds with Hck-Nef inh; AID 463188; calls only at 10 µM; Recombinant Hck-YEEI:Nef, Z-Lyte FRET kinase assay; 28% of 1,300 active;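 active means average inhibition of at least 50%, with Z-scores no higher than 3 in both the phospho-tyrosine peptide and fluorescence counterscreens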
Starred values were filed as active, the others as inactive; i = inactive; x = no result given; + = active, no number. An excerpt weighted towards active compounds, which were near 4.6% of everything screened.

SMILES | WT yeast gro inh | Hck-Nef inh | Calb biofilm kill | Arbovirus inh | NCF1 inh | RAM inhibit | Hck Nef conf
O=C(Nc1ccccc1)C1=C[C@H](c2csc3ccccc23)C[C@H](OCc2ccc(CO)cc2)O1 | 35 | -1 | 17 | -12 | -72 | 5 | x
Cc1cccc(NC(=S)NC(C)CCc2ccccc2)c1 (centres undefined) | 74* | 1 | 7 | 17 | -8 | 2 | x
COc1ccc2cc3cc(C(=O)Nc4ccc5c(c4)OCCO5)oc3nc2c1 | -11 | 52* | x | 5 | 32* | 4 | i
CCNC(=O)CCS(=O)(=O)c1ccc2ccccc2c1 | -12 | -2 | 13 | 2 | -9 | 2 | x
NS(=O)(=O)c1ccc(NC(=O)/C=C/c2cn(-c3ccccc3)nc2-c2cccc(Cl)c2)cc1 | -13 | 90* | 7 | 1 | -96 | 3 | i
CCOC(=O)c1c(CN2CCC(C)CC2)n(C)c2cc(Br)c(OC)cc12 | x | 16 | 27 | x | -13 | x | x
O=C1OCCC1Sc1nnc(-c2cccnc2)n1-c1ccccc1F (centres undefined) | -9 | 20 | 12 | 11 | -6 | 2 | x
Cc1ccc2nc(NC(=O)c3cccc(-c4cc5ccccc5oc4=O)c3)sc2c1 | -5 | 63* | x | -40 | 23 | 4 | i
N#Cc1ccc(CSc2nnc(NC(=O)c3ccc4ncsc4c3)s2)cc1 | 7 | 68* | -2 | -7 | -8 | 1 | i
CCCCNC(=O)COC(=O)c1ccc(SC)cc1OC | -6 | 24 | 10 | -2 | -4 | 0 | x
O=C(OCc1ccc(C(=O)c2ccccc2)cc1)c1cccc(-c2nnc(-c3ccccc3)o2)c1 | 2 | 0 | x | 7 | -15 | 5 | x
Cc1nnc(NC(=O)Cn2nc(C)c3ccccc3c2=O)s1 | -3 | 27 | 8 | 4 | -7 | 2 | x
O=C(O)CN1C(=O)/C(=C/c2ccc(SCc3ccccc3)o2)SC1=S | 1 | 73* | -5 | -6 | -202 | 7 | i
COc1ccc(C2=NN(C(=O)CCCC(=O)O)C(c3cn(-c4ccccc4)nc3-c3ccccc3)C2)cc1 (centres undefined) | x | 109* | 10 | x | -36 | x | +
COc1ccc(NC(=O)CN2C(=O)/C(=C3\SC(=S)N(C4CCS(=O)(=O)C4)C3=O)c3ccccc32)cc1 (centres undefined) | x | 99* | 13 | x | 52* | x | +
CCN(CC)S(=O)(=O)c1ccc2c(c1)nc(SCC(=O)NC1CC1)n2-c1ccccc1OC | 12 | 0 | x | -3 | -19 | 1 | x
C#CCn1c(=O)cc(C)c2ccccc21 | 0 | 1 | 14 | 0 | 3 | 0 | x
CN(C)c1ccc(C(c2ccc(N(C)C)cc2)c2ccc([N+](=O)[O-])cc2)cc1 | x | 7 | 18 | x | 37* | x | x
Cc1cccc(OCCSc2nc3ncnc(N)c3[nH]2)c1 | 3 | 39 | 13 | 0 | 7 | 0 | x
CCC(=O)Nc1ccccc1C(=O)OC(c1ccccc1)c1ccccc1 | 42 | 7 | -1 | 6 | -5 | 4 | x
COc1ccc(S(=O)(=O)Nc2ccc(C)cc2)cc1OC | 11 | -1 | x | 2 | 1 | 0 | x
COCCCn1c(C)csc1=Nc1cccnc1 | -7 | 1 | 14 | -5 | -4 | 0 | x
CSCCC(NC(C)=O)C(=O)Oc1ccc2c3c(c(=O)oc2c1)CCCC3 (centres undefined) | 3 | 31 | x | 5 | 5 | 0 | x
Cc1ccccc1Nc1cc(C)c2c(O)cccc2n1 | 58* | -2 | 19 | -34 | -24 | 1 | x
N=C1/C(=C/c2ccc(-c3cccc(C(=O)O)c3)o2)C(=O)N=C2SC=C(c3ccccc3)N12 | -23 | 91* | 1 | 42* | -74 | 4 | +
SMILES | WT yeast gro inh | Hck-Nef inh | Calb biofilm kill | Arbovirus inh | NCF1 inh | RAM inhibit | Hck Nef conf
CC(C)C(NC(=O)C(NC(=O)C1O[C@@H]2OC(C)(C)O[C@@H]2[C@H]2OC(C)(C)O[C@@H]12)C(C)C)C(=O)O (some centres undefined) | -3 | 6 | 13 | 6 | -5 | 0 | x
CCOC(=O)C1CCCN(c2c(C(=O)c3ccccc3)cnc3ccccc23)C1 (centres undefined) | 59* | 23 | 12 | 11 | -7 | 2 | x
Cc1ccc(-c2nnc3n2N=C(c2ccccc2)CS3)cc1 | -7 | 0 | x | 4 | -3 | 4 | x
COc1ccc(CNCC(O)(c2ccccc2)c2ccc(Cl)cc2)cc1 (centres undefined) | -7 | 0 | x | -18 | 7 | 1 | x
Cc1ccc(NC(=O)COC(=O)c2cc(Cl)ccc2[N+](=O)[O-])c(C)c1 | -13 | 3 | 7 | 0 | -1 | 4 | x
Brc1ccc(/C=N/Nc2ccc3ccccc3n2)cc1 | 60* | 1 | x | 2 | -16 | -1 | x
C/C(=N\NC(=O)c1ccc(OC2OCCOC2Oc2ccc(C(=O)N/N=C(\C)c3ccncc3)cc2)cc1)c1ccncc1 (centres undefined) | x | 61* | 10 | x | 21 | x | i
CCN(CC)C(=O)CSc1nc2ccccc2c(=O)n1-c1cccc(OC)c1 | 1 | 0 | x | -4 | 3 | 0 | x
O=C(N/N=C/c1ccc(-c2ccc(Cl)c(C(=O)O)c2)o1)c1cc2c(ccc3ccccc32)o1 | x | 72* | 7 | x | -26 | x | +
CCCN1C(=O)/C(=c2\s/c(=C3\C=Cc4ccccc4N3CC)c(=O)n2-c2ccccc2)SC1=S | -9 | 2 | 9 | -1 | 70* | 1 | x
COc1ccc(N=C2NC(=O)/C(=C\c3ccco3)S2)cc1 | 7 | 61* | 20 | -1 | -18 | 5 | i
CSc1nsc(/C=C/Nc2ccc(F)cc2F)c1C#N | 24 | 51* | -9 | 8 | -32 | 1 | i
COc1ccc(C(=O)N2CCCC(C(=O)N3CCCCCC3)C2)cc1 (centres undefined) | -2 | 57* | x | 7 | 0 | 1 | i
C=CCn1c(-c2cccs2)nc2nc3ccccc3nc21 | 10 | 72* | x | -11 | -12 | 2 | i
CC(=O)Nc1sc(N/N=C\c2ccc(O)cc2)nc1-c1cccs1 | x | 60* | 8 | x | -10 | x | i
COc1cc(/C=C(/C#N)c2nc3ccccc3[nH]2)ccc1OCc1ccc(C(=O)O)o1 | -14 | 56* | x | 1 | -45 | 8 | +
Cc1ccc(-c2nc(=S)c3c(n2Cc2cccnc2)CC(C)(C)OC3)cc1 | x | 19 | 31 | x | -5 | x | x
COc1ccc(/C=C2\CCn3c2nc2cc(C(=O)O)ccc2c3=O)cc1OC | x | 11 | 16 | x | 7 | x | x
Cc1cc(C)c(S(C)(=O)=O)c(Oc2ccccc2C)n1 | -8 | -1 | x | -2 | 6 | 0 | x
Cc1ccsc1/C=N\Nc1cn[nH]c(=O)c1Cl | -2 | 74* | 5 | -10 | -7 | 5 | +
O=[N+]([O-])c1ccc2nc(-c3ccc(OC(F)F)cc3)cn2c1 | -7 | 17 | 6 | -11 | -9 | 3 | x
